According to ChEMBL document CHEMBL4680165, “β-Lactams with antiproliferative and antiapoptotic activity in breast and chemoresistant colon cancer cells” (Eur J Med Chem, 2020):
pIC50: −log10 of the molar value. Active and inactive are the calls of the source. The rule behind the calls is not given here.

What was measured:
HT-29 = assay: Antiproliferative activity against human HT-29 cells assessed as reduction in cell viability after 72 hrs by alamar blue assay; assay type: functional, cell-based; details: HT-29, 72 h
Procedure, shortened: (§1)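 Cells seeded at 5 x 10^3/well (MCF-7) or 1 x 10^4/well (HT-29, HEK-293T) and treated after 24 h with serial dilutions (0.001-100 µM) in 1% v/v ethanol vehicle. Alamar Blue 10% v/v added at 72 h, then 3-5 h at 37 °C in the dark; fluorescence ex 530/em 590 nm. Viability relative to vehicle; IC50 from dose-response curves; mean of three experiments in triplicate.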

[1] = system: UDP-glucuronosyltransferases (UGTs); assay: Metabolic stability in human liver microsomes assessed as UGT-mediated N-glucuronidation by measuring half life at 3 uM measured up to 45 mins by LC-MS/MS analysis; assay type: ADME; details: microsomes, 0.75 h, 3 µM
Procedure, shortened: (§2)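 Pooled human liver microsomes (0.5 mg/mL protein final) with alamethicin (25 µg/mg) in 0.1 M phosphate pH 7.4, compound 3 µM final (0.25% DMSO), preincubated 37 °C. Reaction started with UDPGA (1 mM final). Sampled at 0, 5, 15, 30, 45 min into methanol, analysed by LC-MS/MS. Minus-UDPGA control run 45 min. Single incubations; t½ and CLint taken from the elimination rate constant.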

[2] = Selectivity index, ratio of IC50 for human MCF7 cells to IC50 for human HT-29 cells assessed as reduction in cell viability after 72 hrs by alamar blue assay; assay type: functional
Bos taurus = species: Bos taurus; assay: Inhibition of bovine brain tubulin polymerization at 10 uM measured at 30 sec interval for 30 mins in presence of GTP by turbidimetry-based spectrophotometric method
MCF7 = assay: Antiproliferative activity against human MCF7 cells assessed as reduction in cell viability after 72 hrs by alamar blue assay; assay type: functional, cell-based; details: MCF7, 72 h; procedure, shortened: as §1
[3] = system: UDP-glucuronosyltransferases (UGTs); assay: Metabolic stability in human liver microsomes assessed as UGT-mediated N-glucuronidation by measuring intrinsic clearance at 3 uM measured up to 45 mins by LC-MS/MS analysis; assay type: ADME; details: microsomes, 0.75 h, 3 µM; procedure, shortened: as §2
Tubulin (Homo sapiens) [4] = biological target: T1, Tubulin (Homo sapiens) (UniProt P68371+Q9H4B7+P0DPH7+P68366+Q13509+Q71U36+P04350+Q3ZCM7+P07437+P68363+Q9BQE3+Q6PEY2+Q13885+Q9BVA1+Q9BUF5); assay: Binding affinity to tubulin in human MCF7 cells assessed as inhibition of tubulin-EBI adduct formation preincubated for 2 hrs followed by EBI addition and measured after 1.5 hrs by Western blotting analysis; assay type: cell-based; details: time 3.5 hrs
Procedure, shortened: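 MCF-7 cells (5 × 10^4/well) were incubated overnight, then given vehicle (0.1% v/v ethanol) or compound at 10 µM for 2 h. Selected wells then received EBI (100 µM) for 1.5 h. Cells were washed in ice-cold PBS, lysed in Laemmli buffer and run on SDS-PAGE. Blots were probed for β-tubulin and the β-tubulin–EBI adduct, with GAPDH as loading control. Three independent experiments.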

Tubulin (Homo sapiens) [5] = biological target: T1, Tubulin (Homo sapiens); assay: Induction of microtubule depolymerization in human MCF7 cells at 1 uM after 16 hrs by immunofluorescence staining based confocal microscopic analysis; assay type: cell-based

Activity (Tubulin (Homo sapiens) [5]) | SMILES | pIC50 (HT-29) | t1/2 [1] [min] | Ratio IC50 [2] | inhibition (Bos taurus) | pIC50 (MCF7) | CLH [3] [µL/min/mg] | Activity (Tubulin (Homo sapiens) [4])
– | COc1ccc(/C=C\c2cc(OC)c(OC)c(OC)c2)cc1O [COMBRETASTATIN A4] | 5.38 | 2.71 | 0.001 | Active | 8.40 | 645 | Active
Active | CC(=O)O[C@H]1C(=O)[C@@]2(C)[C@H]([C@H](OC(=O)c3ccccc3)[C@]3(O)C[C@H](OC(=O)[C@H](O)[C@@H](NC(=O)c4ccccc4)c4ccccc4)C(C)=C1C3(C)C)[C@]1(OC(C)=O)CO[C@@H]1C[C@@H]2O | – | – | – | – | – | – | –
